Reference: ChEMBL document CHEMBL1140767, “Discovery and structure-activity relationship of N-phenyl-1H-pyrazolo[3,4-b]quinolin-4-amines as a new series of potent apoptosis inducers” (Bioorg Med Chem, 2008)
Where “and” joins values, the source holds several entries; their conditions need not be identical. Equal values may be shown once.

Columns and labels:
[1] = test system: SNU-398; experiment: Induction of apoptosis in human SNU398 cells assessed as caspase-3 activation; type: functional, cell-based
How it was run: (§1)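 Cells grown in RPMI-1640 + 10% FCS, trypsinized, and resuspended at 0.65 × 10^6 cells/mL. Treated in 384-well plates with 0.005–10 µM final compound (1% DMSO) for 24 h. N-(Ac-DEVD)-N'-ethoxycarbonyl-R110 substrate was then added, and fluorescence (ex 485/em 525 nm) was read at 0 and 3 h. Activity is the net RFU ratio of test to control. EC50 from a sigmoidal fit at 50% maximal response; mean of ≥3 experiments ± SEM.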

[2] = test system: HCT-116; experiment: Induction of apoptosis in human HCT116 cells assessed as caspase-3 activation; type: functional, cell-based; how it was run: as §1
[3] = test system: T47D; experiment: Induction of apoptosis in human T47D cells assessed as caspase-3 activation; type: functional, cell-based; how it was run: as §1
[4] = test system: SNU-398; experiment: Antiproliferation activity against human SNU398 cells; type: functional
How it was run: (§2)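 Cells in RPMI-1640 + 10% FCS, 5% CO2, 37 °C. Seeded at 4.4 × 10^4 cells/mL in 96-well plates and exposed to compound at 0.001–10 µM final (1% DMSO) for 48 h at 37 °C. Viability read by CellTiter-Glo luminescence. A 0.5 h plate gave the initial-cell baseline and untreated wells gave maximal proliferation. GI50 is the mean of ≥3 experiments ± SEM.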

[5] = test system: T47D; experiment: Antiproliferation activity against human T47D cells; type: functional; how it was run: as §2
[6] = test system: HCT-116; experiment: Antiproliferation activity against human HCT116 cells; type: functional; how it was run: as §2
[7] = test system: T47D; experiment: Induction of apoptosis in human T47D cells assessed as accumulation at S phase at […] after 24 hrs; type: functional
How it was run: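 T47D cells treated with 50 nM compound, or DMSO as control, for 24 h or 48 h at 37 °C. Cells then stained with propidium iodide and analysed by flow cytometry for DNA-content histograms. Sub-diploid DNA content was taken to indicate apoptotic cells.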

EC50 [1] [µM] | EC50 [2] [µM] | EC50 [3] [µM] | GI50 [4] [µM] | GI50 [5] [µM] | GI50 [6] [µM] | SMILES | Activity [7]
0.15 | 0.19 | 0.21 |  |  |  | CCC(=O)c1ccc(Nc2c3ccccc3nc3c2c(C)nn3CC)cc1 | 
> 10 | > 10 | > 10 | > 10 | > 10 | > 10 | COc1ccc(Nc2c3ccccc3nc3[nH]nc(C)c23)cc1 | 
0.27 | 0.48 | 0.51 |  |  |  | CCC(=O)c1ccc(Nc2c3cccc([N+](=O)[O-])c3nc3c2c(C)nn3C)cc1 | 
0.73 | 1.36 | 1.15 |  |  |  | CC(=O)c1ccc(Nc2c3ccccc3nc3c2cnn3C)cc1 | 
0.44 | 0.66 | 0.45 | 0.17 | 0.56 | 0.5 | CC(=O)c1cccc(Nc2c3c(nc4ccccc24)CCC3)c1 | 
0.48 | 1.25 | 1.01 |  |  |  | COc1ccc(Nc2c3ccccc3nc3c2c(C)nn3C)cc1 | 
0.66 | 0.94 | 1.11 |  |  |  | CC(=O)c1ccc(Nc2c3cccc(C)c3nc3c2c(C)nn3C)cc1 | 
> 10 | > 10 | > 10 |  |  |  | Cc1nn(C)c2nc3ccccc3c(Nc3ccc(C(=O)O)cc3)c12 | 
> 10 | > 10 | > 10 |  |  |  | CC(=O)c1ccc(Nc2c3cc(C)ccc3nc3c2c(C)nn3C)cc1 | 
1.33 | 6.08 | 5.21 |  |  |  | COC(=O)c1ccc(N(C)c2c3ccccc3nc3c2c(C)nn3C)cc1 | 
> 10 | > 10 | > 10 |  |  |  | Cc1nn(C)c2nc3ccccc3c(Nc3ccc(C(N)=O)cc3)c12 | 
0.27 | 0.67 | 0.54 |  |  |  | COC(=O)c1ccc(Nc2c3ccccc3nc3c2c(C)nn3C)cc1 | 
> 10 | > 10 | > 10 |  |  |  | CC(=O)c1ccc(Oc2c3ccccc3nc3c2c(C)nn3C)cc1 | 
> 10 | > 10 | > 10 |  |  |  | CC(=O)c1ccc(Nc2c3ccccc3nc3c2c(C(C)C)nn3C)cc1 | 
0.24 | 0.39 | 0.44 |  |  |  | Cc1nn(C)c2nc3ccccc3c(Nc3ccc(C(=O)C(C)C)cc3)c12 | 
0.034 | 0.064 | 0.071 | 0.016 | 0.026 | 0.042 | CCC(=O)c1ccc(Nc2c3ccccc3nc3c2c(C)nn3C)cc1 | 13.6% and 7.6% and 18.8%
0.27 | 0.66 | 0.52 |  |  |  | CC(=O)c1ccc(Nc2c3ccccc3nc3c2c(C)nn3C)cc1 | 
> 10 | > 10 | 7.26 |  |  |  | COc1cccc(Nc2c3ccccc3nc3c2c(C)nn3C)c1 | 
4.99 | 6.67 | 5.47 |  |  |  | COc1ccc(Sc2c3ccccc3nc3c2c(C)nn3C)cc1 | 
0.053 | 0.33 | 0.14 | 0.14 | 0.59 | 0.93 | CCC(O)c1ccc(Nc2c3ccccc3nc3c2c(C)nn3C)cc1 (stereo not drawn) | 
